Measurements: ChEMBL document CHEMBL1833917, “Antimalarial activity of physalins B, D, F, and G” (J Nat Prod, 2011)
Activity calls are given as the source filed them. The calls are words filed in the database; no cut-off is given here.

How the values were obtained:
[1] = tested on: Plasmodium berghei; assay: Antimalarial activity against Plasmodium berghei NK65 infected in mouse assessed as reduction of parasitemia level at 50 mg/kg, ip qd for 4 days by optical microscopy analysis; format: functional, organism-based; parameters: dose 50 mg/kg
Summary of the method: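 Male SPF Swiss mice, 5 weeks old, infected with P. berghei NK65 (line kept by weekly ip blood passage of 10^6 infected RBC). Groups of five were dosed ip daily for 4 days from the first day of infection, in 200 μL saline plus 10% DMSO. Chloroquine 50 mg/kg and vehicle served as controls. Parasitemia was counted by microscopy on methanol-fixed, fast-panoptic-stained blood smears on days 4–8. Reduction was calculated versus vehicle. Two replicate experiments were run.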

[2] = Selectivity index, ratio of LC50 for mouse splenocytes to IC50 for chloroquine-resistant and mefloquine-sensitive Plasmodium falciparum W2
Summary of the method: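 SI = splenocyte LC50 (3H-thymidine assay) divided by W2 P. falciparum IC50 (3H-hypoxanthine assay), each from three independent experiments.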

[3] = Cytotoxicity against BALB/c mouse splenocytes assessed as [3H]thymidine incorporation after 24 hrs by beta counting; format: cell-based, Splenocyte; conditions: read-out: LC50
Summary of the method: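 BALB/c splenocytes, 6 × 10^5 cells/well, in DMEM + 10% FCS + 50 μg/mL gentamycin. Compounds were tested at five concentrations in triplicate. 3H-thymidine (1 μCi/well) was added, followed by 24 h at 37 °C, 5% CO2, then β-counting. Cytotoxicity was taken relative to untreated cultures and LC50 derived. Means ± SD of three experiments.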

[4] = tested on: Plasmodium falciparum; assay: Antimalarial activity against chloroquine-resistant and mefloquine-sensitive Plasmodium falciparum W2 infected in human O-positive erythrocytes assessed as inhibition of parasite growth by [3H]hypoxanthine incorporation assay; format: functional, organism-based
Summary of the method: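 Compounds were tested at several concentrations, diluted in 4% DMSO/RPMI without hypoxanthine, with mefloquine as control. Growth was measured by 3H-hypoxanthine uptake versus untreated wells. Triplicate, means ± SD of three independent experiments.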

[5] = tested on: Plasmodium berghei; assay: Antimalarial activity against Plasmodium berghei NK65 infected in mouse assessed as reduction of parasitemia level at 50 to 100 mg/kg, ip qd for 4 days measured on day 8 postinfection by optical microscopy analysis; format: functional; parameters: scale not given: the % may be the effect or the level left; conditions: dose mg/kg 50-100; route intraperitoneal
Summary of the method: (§1)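 Male Swiss mice (5-week-old, SPF), groups of five, infected with P. berghei NK65 (line kept by weekly ip blood passage of 10^6 infected RBC). Dosing ip, 200 μL, daily for four consecutive days from the first day of infection, in saline + 10% DMSO. Comparators were chloroquine 50 mg/kg and 10% DMSO/saline mock. Survival was monitored to day 24.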

[6] = tested on: Plasmodium berghei; assay: Antimalarial activity against Plasmodium berghei NK65 infected in mouse assessed as reduction of host mortality at 100 mg/kg, ip qd for 4 days measured on day 24 postinfection; format: functional; parameters: scale not given: the % may be the effect or the level left; conditions: route intraperitoneal; summary of the method: as §1
[7] = tested on: Plasmodium berghei; assay: Antimalarial activity against Plasmodium berghei NK65 infected in mouse assessed as reduction of host mortality at 50 to 100 mg/kg, ip qd for 4 days measured on day 7; format: functional, organism-based; summary of the method: as §1
[8] = tested on: Plasmodium berghei; assay: Antimalarial activity against Plasmodium berghei NK65 infected in mouse assessed as reduction of parasitemia level at 50 to 100 mg/kg, ip qd for 4 days by optical microscopy analysis; format: functional, organism-based; summary of the method: as §1

CCN(CC)CCCC(C)Nc1ccnc2cc(Cl)ccc12 (centres undefined)
Activity [1]: Active

OC(c1cc(C(F)(F)F)nc2c(C(F)(F)F)cccc12)C1CCCCN1 (centres undefined) [MEFLOQUINE]
Ratio LC50/IC50 [2]: 238 | CC50 at 24 h [3]: 9.5 µM

C[C@]12C(=O)C=CCC1=CC[C@@H]1[C@@H]2CC[C@]2(O)C(=O)O[C@@]3(C)[C@H]4C[C@]5(C)[C@@H](CO[C@@]16O[C@@]32[C@H]5C6=O)C(=O)O4 [PHYSALIN B]
Ratio LC50/IC50 [2]: 12.3 | CC50 at 24 h [3]: 33.9 µM | IC50 [4]: 2.8 µM

C[C@@]12C[C@H]3OC(=O)[C@@H]1CO[C@@]14O[C@]5([C@H]2C1=O)[C@@](O)(CC[C@H]1[C@H]4C[C@@H](O)[C@@]2(O)CC=CC(=O)[C@]12C)C(=O)O[C@@]35C [PHYSALIN D]
Ratio LC50/IC50 [2]: 10.4 | Activity [5]: 65% | CC50 at 24 h [3]: 570 µM | IC50 [4]: 55 µM | Activity [6]: 25%

C[C@@]12C[C@H]3OC(=O)[C@@H]1CO[C@]14O[C@]5([C@H]2C1=O)[C@@](O)(CC[C@H]1[C@H]4C[C@H]2O[C@]24CC=CC(=O)[C@]14C)C(=O)O[C@@]35C [PHYSALIN F]
Ratio LC50/IC50 [2]: 5.94 | CC50 at 24 h [3]: 13.3 µM | IC50 [4]: 2.2 µM | Activity [7]: Active | Activity [8]: inactive

C[C@]12C(=O)C=CC=C1[C@@H](O)C[C@@H]1[C@@H]2CC[C@@]2(O)C(=O)O[C@@]3(C)[C@H]4C[C@]5(C)[C@@H](CO[C@@]16O[C@]23[C@H]5C6=O)C(=O)O4 [PHYSALIN G]
Ratio LC50/IC50 [2]: 5.6 | CC50 at 24 h [3]: 37.5 µM | IC50 [4]: 6.7 µM
